Screening data: PubChem, Sanford-Burnham Center for Chemical Genomics
The list is a sample of the results.
Apaf-1 act – activators of human Apaf-1 apoptosome, primary screen, biochemical, DEVD-Rh110 fluorescence, uHTS. AID 489031, 2010. Apaf-1 apoptosome caspase-3 activation; stronger effect = lower value. 0.31% of 330,000 active. Apoptotic protease-activating factor 1 (Homo sapiens), O14727. activity change, negative = activation, % at 20 µM;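 active = activity change at or below -40% at 20 µM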
Target sequence (O14727 whole entry, looked up): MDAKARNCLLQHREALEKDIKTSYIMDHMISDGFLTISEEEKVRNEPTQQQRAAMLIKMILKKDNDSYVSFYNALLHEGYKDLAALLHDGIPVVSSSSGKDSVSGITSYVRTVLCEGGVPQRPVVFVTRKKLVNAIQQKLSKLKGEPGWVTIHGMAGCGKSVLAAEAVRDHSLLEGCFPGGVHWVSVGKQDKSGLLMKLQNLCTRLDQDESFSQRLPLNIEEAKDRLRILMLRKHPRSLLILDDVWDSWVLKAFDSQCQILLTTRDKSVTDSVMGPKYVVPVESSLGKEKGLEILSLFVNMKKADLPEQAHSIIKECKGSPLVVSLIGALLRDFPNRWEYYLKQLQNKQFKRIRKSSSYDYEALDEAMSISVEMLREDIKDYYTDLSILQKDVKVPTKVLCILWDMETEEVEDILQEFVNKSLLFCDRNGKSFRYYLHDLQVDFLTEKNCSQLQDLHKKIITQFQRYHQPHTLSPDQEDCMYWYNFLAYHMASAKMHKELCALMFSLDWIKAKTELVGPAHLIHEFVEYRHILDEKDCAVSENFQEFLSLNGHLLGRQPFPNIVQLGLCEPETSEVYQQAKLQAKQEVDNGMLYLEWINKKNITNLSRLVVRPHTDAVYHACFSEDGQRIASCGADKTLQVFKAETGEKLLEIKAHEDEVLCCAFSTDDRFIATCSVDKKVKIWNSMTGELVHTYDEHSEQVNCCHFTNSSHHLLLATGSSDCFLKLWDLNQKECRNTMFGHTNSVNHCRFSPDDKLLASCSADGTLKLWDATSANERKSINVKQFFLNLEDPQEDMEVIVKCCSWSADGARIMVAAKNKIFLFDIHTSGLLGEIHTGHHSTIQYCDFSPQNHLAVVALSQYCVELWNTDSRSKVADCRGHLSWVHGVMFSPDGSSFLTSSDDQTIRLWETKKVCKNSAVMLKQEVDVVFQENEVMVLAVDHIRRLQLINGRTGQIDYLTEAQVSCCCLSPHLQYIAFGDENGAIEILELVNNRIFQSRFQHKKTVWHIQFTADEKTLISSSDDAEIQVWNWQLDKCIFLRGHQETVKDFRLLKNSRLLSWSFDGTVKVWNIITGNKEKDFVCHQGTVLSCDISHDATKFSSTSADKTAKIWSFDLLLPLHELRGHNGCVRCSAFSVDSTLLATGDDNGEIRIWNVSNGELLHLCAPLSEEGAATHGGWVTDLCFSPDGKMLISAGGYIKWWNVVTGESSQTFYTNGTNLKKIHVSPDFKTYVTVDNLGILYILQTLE
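Material: biochemical Apaf-1 apoptosome reconstitution; Medium: 20 mM HEPES buffer, pH 7.5, containing CHAPS and BSA; Reagent: dATP, cytochrome c, and (Z-DEVD)2-Rh110 caspase-3 substrate; Times: 30 min preincubation, 50 min reaction, room temperature; Signal: Rh110 fluorescence, excitation 480 nm, emission 540 nm; Measure: Caspase-3 activity via Apaf-1.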
Rh110 act interf – Rh110 fluorescence interference by putative Apaf-1 activators, confirmation, artefact control for Apaf-1 activator project, biochemical, 20 µM. shares compounds with Apaf-1 act. quenched caspase reaction, Ex480/Em540. fluorescence interference (activity change), % at 20 µM, hits read low. 980 tested, under 10 active. AID 504616, 2011;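 active = mean activity change at or below -40% when tested at 20 µM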
Apaf-1 act conf – Apaf-1 activators, single-dose retest, confirmation, biochemical, fluorescence, DEVD-Rh110, 20 µM. shares compounds with Apaf-1 act. reconstituted apoptosome caspase-3 activity; stronger effect = lower value. activity change, negative = activation, % at 20 µM. 5% of 980 active;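 active = mean activity change at or below -40%, meaning activation of 40% or more, at 20 µM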
Numbers without * were called inactive.

How did CNc1cc(C)c(C#N)c2nc3ccccc3n12 do in these assays?
Apaf-1 act: -58*; Rh110 act interf: 7; Apaf-1 act conf: 3

How did CCOC(=O)c1cc(C#N)c(N2CCN(c3ccccn3)CC2)nc1-c1ccccc1 do in these assays?
Apaf-1 act: -443*; Rh110 act interf: 14; Apaf-1 act conf: 20

What do the screens show for `Cc1occc1C(=O)Nc1ccc2ccccc2c1`?
Apaf-1 act: -351*; Rh110 act interf: 1; Apaf-1 act conf: 15

How did COc1ccc(-n2nc3cc(N)c(Br)cc3n2)cc1 do in these assays?
Apaf-1 act: 69

How did CCCCCCOc1ccc(/C(C)=N/NC2=NCCN2)cc1[N+](=O)[O-] do in these assays?
Apaf-1 act: 54

How did CCOc1cc(/C=C2\C(=O)N(CCC#N)N=C2C)ccc1OCC(N)=O do in these assays?
Apaf-1 act: 58

What do the screens show for `CCOc1ccc(OCCSc2ccc(S(=O)(=O)N3CCN(C)CC3)cn2)cc1`?
Apaf-1 act: 55

What do the screens show for `CCCCNc1c(-c2ccc(OC)c(SC(C)CC)c2)nc2cc(C)ccn12` (stereo unspecified)?
Apaf-1 act: 49

How did O=C(N/N=C\c1ccc(-c2ccccc2[N+](=O)[O-])o1)C1COc2cc3ccccc3cc2O1 (stereo unspecified) do in these assays?
Apaf-1 act: 81

What do the screens show for `CCOC(=O)c1ccc(NC(=O)c2nn(C)cc2Br)cc1`?
Apaf-1 act: -148*; Rh110 act interf: 4; Apaf-1 act conf: 16

How did COc1ccc(C(=O)n2nc(-c3ccccc3)nc2N)cc1OC do in these assays?
Apaf-1 act: -363*; Rh110 act interf: -6; Apaf-1 act conf: 10

How did COc1ccc2c(c1)OC[C@H]1[C@H]2N2C(=O)c3cc(OC)c(OC)cc3NC(=O)[C@@]2(C)[C@H]1c1ccccc1 do in these assays?
Apaf-1 act: -143*; Rh110 act interf: 6; Apaf-1 act conf: 12

What do the screens show for `N/C(=N\OC(=O)c1ccc(Cl)c([N+](=O)[O-])c1)c1ccccc1`?
Apaf-1 act: -57*; Rh110 act interf: 7; Apaf-1 act conf: 14

What do the screens show for `O=C1C2=C(c3ccccc31)[N+](=O)[C@@H]1CCCC[C@@H]1N2[O-]`?
Apaf-1 act: 75

What do the screens show for `CCCC[n+]1ccn(C2=C([O-])c3ccccc3C(=O)/C2=N\S(=O)(=O)c2ccccc2)c1`?
Apaf-1 act: 59

Results for Cc1cccc(CC(=O)Nc2ccon2)c1 ?
Apaf-1 act: -278*; Rh110 act interf: 6; Apaf-1 act conf: 8

Results for Nc1c2c(nc3ccccc13)CCCC2 ?
Apaf-1 act: -4

What do the screens show for `COc1ccc(C[C@H]2CN3C(=NC[C@@H]3Cc3ccccc3)N2CCNC(=O)c2ccc(C)c(Br)c2)cc1`?
Apaf-1 act: 65

What do the screens show for `Oc1ccc(C=Nc2ccc3ncccc3c2)c(O)c1`?
Apaf-1 act: 95

Results for CCN(CC)CC(=O)Nc1c(C)cccc1C ?
Apaf-1 act: -5

What do the screens show for `CCOC(=O)N1CCc2c(sc3c2C(=O)NC(c2ccccc2)N3)C1` (stereo unspecified)?
Apaf-1 act: 81

Results for O=C(NC1CC1)C1=C[C@H](c2ccc(C(F)(F)F)cc2)C[C@H](OCCCCO)O1 ?
Apaf-1 act: 50

What do the screens show for `CCO/C=C1\SC(=S)N(c2ccc(Cl)cc2)C1=O`?
Apaf-1 act: -109*; Rh110 act interf: 4; Apaf-1 act conf: 23

How did Cc1cc(C(C)(C)CC(C)(C)C)ccc1OCCOCC[N+](C)(C)Cc1ccccc1 do in these assays?
Apaf-1 act: 86

How did COCCNC(=O)c1c(N)n(CCC2=CCCCC2)c2nc3ccccc3nc12 do in these assays?
Apaf-1 act: 63

How did COc1ccc2c(c1OC)C(=O)OC2C1c2c(cc3c(c2OC)OCO3)CCN1C (stereo unspecified) do in these assays?
Apaf-1 act: 5

What do the screens show for `O=C1C(=O)N(CCN2CCOCC2)C(c2ccccc2)/C1=C(\O)c1ccc2c(c1)OCCO2` (stereo unspecified)?
Apaf-1 act: 50

Results for O=C1C(NS(=O)(=O)c2cccs2)=C(N2CCN(c3ccccc3)CC2)C(=O)c2ccccc21 ?
Apaf-1 act: 41

What do the screens show for `CCC(CN(C)C)Oc1cc(NCc2ccccc2)c2ncn(C(C)C)c2c1` (stereo unspecified)?
Apaf-1 act: 98

Results for COc1ccccc1NS(=O)(=O)c1cccc(C(=O)N2CCN(C/C=C/c3ccccc3)CC2)c1 ?
Apaf-1 act: 46

What do the screens show for `CCN1CCN(CCNC(=O)c2ccc3nc(-c4cccc(C)c4)c(-c4cccc(C)c4)nc3c2)CC1`?
Apaf-1 act: 47

Results for COc1ccc(C(=O)COC(=O)CCCN=C2NS(=O)(=O)c3ccccc32)c(OC)c1 ?
Apaf-1 act: 51

How did c1ccc(C[C@H]2CN=C(Nc3ccccc3)N2CCCC2CCCCC2)cc1 do in these assays?
Apaf-1 act: 47

What do the screens show for `COc1ccccc1-c1sc2cc3c(cc2c1-c1ccc(OCCN2CCCCC2)cc1)OCO3`?
Apaf-1 act: 59

What do the screens show for `COC(=O)C1=C(C)N(Cc2ccccc2)C(=NCc2ccccc2)N[C@H]1c1cccc(F)c1`?
Apaf-1 act: 41

Results for CCCN[C@H]1CCc2nc(N)sc2C1 ?
Apaf-1 act: -2

How did C[C@@]12CCC=C[C@H]1[C@H](c1ccc3ccccc3c1Br)N(Cc1ccccc1)C2=O do in these assays?
Apaf-1 act: 49

How did CSc1ccccc1NC(=O)COc1ccc2c(c1)OCO2 do in these assays?
Apaf-1 act: 45

How did COc1ccc(C(=O)CSc2nnc(-c3cccnc3)n2Cc2ccco2)cc1 do in these assays?
Apaf-1 act: -50*; Rh110 act interf: -1; Apaf-1 act conf: 8

What do the screens show for `CC1(c2ccc(OC(F)F)cc2)NC(=O)N(CC(=O)Nc2ccc(N3CCCCC3)cc2)C1=O` (stereo unspecified)?
Apaf-1 act: 53

What do the screens show for `C#CCOCCOCCOCCNc1nc(N2CCN(C(=O)[C@H](Cc3ccc(O)cc3)n3cc([C@@H](N)C(C)CC)nn3)CC2)nc(N2CCN(C(=O)[C@H](Cc3cc4ccccc4[nH]3)n3cc([C@@H](N)Cc4ccc(O)cc4)nn3)CC2)n1` (stereo partly specified)?
Apaf-1 act: 56

What do the screens show for `Cc1c(CCOC(=O)CC23CC4CC(CC(C4)C2)C3)sc[n+]1CC(=O)c1ccc(Br)cc1`?
Apaf-1 act: 49

How did Oc1ccc(N=Cc2ccc(OCc3ccccc3)cc2)cc1 do in these assays?
Apaf-1 act: 93

What do the screens show for `O=C(O)CC(NC(=O)c1sc2ccccc2c1Cl)c1ccc(OC2CCCC2)cc1` (stereo unspecified)?
Apaf-1 act: 44

Results for CCC(C)N(C(=O)COC(=O)c1cc([N+](=O)[O-])ccc1N1CCOCC1)C1CCS(=O)(=O)C1 (stereo unspecified) ?
Apaf-1 act: 78

How did CCCCCCCNC(=O)C1(CC2CC(c3ccc(Cl)cc3)=NO2)CCNCC1 (stereo unspecified) do in these assays?
Apaf-1 act: 41

How did COc1ccc(CCN(C)C(=O)c2ccc(COc3ccccc3)o2)cc1OC do in these assays?
Apaf-1 act: 66

What do the screens show for `O=C(NCc1ccccc1)C1(CC2CC(c3ccccc3)=NO2)CCNCC1` (stereo unspecified)?
Apaf-1 act: 47

How did CC(C)N(Cc1cc2ccccc2[nH]c1=O)C(=O)C1CCCCC1 do in these assays?
Apaf-1 act: 57

How did CC(=O)N1CCOc2ccc(S(=O)(=O)N(C)c3ccc(C)cc3)cc21 do in these assays?
Apaf-1 act: 40
